Bioassay records deposited in PubChem BioAssay by several laboratories.
Hits are enriched below; roughly 1.7% of the tested compounds scored in any of these assays.
CAL PDZ FP-1 – CAL PDZ (human) peptide binding inhibition; Q9HD26; purified CAL PDZ, TMR-peptide fluorescence polarization, 1 h; inhibition, % at 24.9 µM; 300,000 tested, 0.92% active;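 active = mean inhibition of at least 30% with at least half of replicates also reaching 30%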;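 note: 0% = DMSO neutral control and 100% = excess unlabeled competitor peptide PRC23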
APOBEC3A inh – blocks human APOBEC3A ssDNA deamination | recombinant A3A, FAM/TAMRA ssDNA deamination fluorescence | P31941 | inhibition, % at 20 µM | 330,000 tested, 0.41% active;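 active = at least 40% inhibition at 20 µM here, with at most 30% in a related deaminase screen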;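 note: plate controls were A3A with DMSO for no effect and wells lacking A3A enzyme for full effect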
Target sequence (P31941 whole entry, looked up): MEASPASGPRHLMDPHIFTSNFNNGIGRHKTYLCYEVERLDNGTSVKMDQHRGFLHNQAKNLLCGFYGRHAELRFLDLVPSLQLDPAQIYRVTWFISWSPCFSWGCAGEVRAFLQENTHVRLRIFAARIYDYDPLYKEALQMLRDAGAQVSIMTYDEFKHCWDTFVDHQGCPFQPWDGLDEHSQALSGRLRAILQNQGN
Keap1 Nrf2 FP – disrupts human Keap1 binding to Nrf2 peptide. Q14145. Keap1 Kelch-Nrf2 peptide fluorescence polarization, 1536-well. inhibition, % at 9.4 µM. 340,000 tested, 0.15% active; in the data active = inhibition above about 12%;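 note: human Keap1 Kelch domain with fluorescein labeled Nrf2 9mer peptide probe; 0% = neutral control wells and 100% = peptide positive control; higher means more block of Keap1 binding to Nrf2 peptide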
A3G deaminase – inhibitors of human APOBEC3G DNA deaminase; 330,000 tested, 0.28% active; inhibition, % at 20 µM; recombinant A3G, ssDNA deamination FAM/TAMRA fluorescence; Q9HC16;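 active = inhibition of at least 40% at 20 µM, with no more than 30% in the related APOBEC3A deaminase screen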;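 note: plate controls were DMSO wells with A3G for no effect and wells lacking A3G enzyme for full effect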
Target sequence (Q9HC16 whole entry, looked up): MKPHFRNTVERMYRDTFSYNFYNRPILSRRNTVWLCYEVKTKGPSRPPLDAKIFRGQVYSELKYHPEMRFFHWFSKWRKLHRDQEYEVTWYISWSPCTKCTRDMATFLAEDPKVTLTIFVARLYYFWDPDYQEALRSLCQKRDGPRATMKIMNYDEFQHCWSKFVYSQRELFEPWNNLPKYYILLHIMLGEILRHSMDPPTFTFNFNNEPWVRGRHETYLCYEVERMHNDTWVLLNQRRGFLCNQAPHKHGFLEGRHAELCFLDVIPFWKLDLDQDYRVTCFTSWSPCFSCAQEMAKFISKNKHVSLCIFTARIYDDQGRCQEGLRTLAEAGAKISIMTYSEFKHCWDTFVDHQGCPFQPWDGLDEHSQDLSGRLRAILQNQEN
CAL PDZ FP-2 – inhibitors of human CAL PDZ peptide binding; Q9HD26; 330,000 tested, 0.02% active; inhibition, % at 20 µM; purified CAL PDZ, TMR-peptide fluorescence polarization, 1 h;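 active = highest replicate inhibition of at least 40%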;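 note: plate controls were DMSO neutral control wells for no effect and unlabeled competitor peptide control wells for full effect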
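Assay system – tagged CAL PDZ protein CerCALP, purified · Timing – 1 h at RT · Compound – single point, 20 µM · Measured by – fluorescence polarization from S- and P-plane intensities, G-factor corrected · Evaluation – inhibition from polarization loss · Probe or stimulus – TMR reporter peptide T*-PRC34 · Buffer or medium – pH 7.4 phosphate-saline buffer, reducing agent, detergent, IgG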
C-LANA FP – inhibitors of KSHV LANA C-terminal domain DNA binding | MBP-C-LANA/FAM-LBS DNA binding, fluorescence polarization | inhibition, % at 9 µM | 340,000 tested, 0.078% active | AID 504423;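 active = highest replicate inhibition at or above 60% at 9 µM, even if other replicates fall short; inactive = all replicates below 60% inhibition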;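 note: 0% = neutral control wells and 100% = 4 µM acridine orange control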
APOBEC3G confirm – APOBEC3G (human) deaminase inhibition, confirmed; shares compounds with A3G deaminase; recombinant A3G ssDNA deaminase, UDG/FAM-TAMRA fluorescence; inhibition, % at 20 µM; 890 tested, 72% active; AID 493152;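 active = inhibition reaching a set limit in any replicate at 20 µM, the limit being 80% of the first screen's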
UDG ctr A3G – E. coli UDG inhibition in APOBEC3G counter-screen | inhibition, % at 20 µM | 710 tested, under 10 active | shares compounds with A3G deaminase | AID 504715 | UDG counterscreen, FAM/TAMRA oligo fluorescence;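 active = compounds giving 40% or more inhibition at 20 µM in any one of the three replicates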;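 note: plate controls were DMSO wells with UDG and oligo for no effect and DMSO wells lacking both for full effect; inhibitors lower the FAM signal released by uracil excision and alkaline cleavage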
Numbers without * were called inactive.

What do the screens show for `CCOC(=O)C1(Cc2cccc(OC)c2)CCCN(C(=O)CCN2CCCO2)C1` (centres undefined)?
CAL PDZ FP-1: -4; APOBEC3A inh: -3; Keap1 Nrf2 FP: -1; A3G deaminase: 0; CAL PDZ FP-2: -2; C-LANA FP: 1

How did COc1ccccc1NS(=O)(=O)c1cc(NC(=O)c2cccs2)ccc1N1CCCC1 do in these assays?
CAL PDZ FP-1: -2; APOBEC3A inh: 3; Keap1 Nrf2 FP: -3; A3G deaminase: 40*; CAL PDZ FP-2: -2; C-LANA FP: -2; APOBEC3G confirm: 63*; UDG ctr A3G: -2

Results for Cc1cccc(-c2n[nH]c(=S)n2/N=C/c2ccco2)c1 ?
CAL PDZ FP-1: -6; APOBEC3A inh: -7; Keap1 Nrf2 FP: -5; A3G deaminase: 47*; CAL PDZ FP-2: 1; C-LANA FP: 0; APOBEC3G confirm: 79*; UDG ctr A3G: 3

Results for Cc1cc(C(=O)O)ccc1-n1c(C)cc(C=C2C(=O)c3ccccc3C2=O)c1C ?
CAL PDZ FP-1: 2; APOBEC3A inh: 8; Keap1 Nrf2 FP: -4; A3G deaminase: 51*; CAL PDZ FP-2: 0; C-LANA FP: 0; APOBEC3G confirm: 11

How did CN(C1CC(C)(C)NC(C)(C)C1)S(=O)(=O)CC12CCC(CC1=O)C2(C)C (centres undefined) do in these assays?
CAL PDZ FP-1: -2; APOBEC3A inh: 7; Keap1 Nrf2 FP: 1; A3G deaminase: 3; CAL PDZ FP-2: -2; C-LANA FP: 1

How did S=c1[nH]nc(-c2ccco2)n1-c1ccc(Br)cc1 do in these assays?
CAL PDZ FP-1: -2; APOBEC3A inh: -1; Keap1 Nrf2 FP: 2; A3G deaminase: 42*; CAL PDZ FP-2: 0; C-LANA FP: 0; APOBEC3G confirm: 69*; UDG ctr A3G: -3

What do the screens show for `O=C(NNC(=O)c1ccc(Br)o1)c1ccc(NC(=O)c2ccccc2)cc1`?
CAL PDZ FP-1: 10; APOBEC3A inh: 1; Keap1 Nrf2 FP: -3; A3G deaminase: -2; CAL PDZ FP-2: -1; C-LANA FP: 0

How did CC(Oc1ccccc1)C(=O)N=C1SC2CS(=O)(=O)CC2N1Cc1ccccc1 (centres undefined) do in these assays?
APOBEC3A inh: 1; Keap1 Nrf2 FP: -4; A3G deaminase: 4; CAL PDZ FP-2: 0; C-LANA FP: 0

What do the screens show for `Cc1ccc(-c2n[nH]c(=S)n2/N=C/c2ccncc2)cc1`?
CAL PDZ FP-1: 0; APOBEC3A inh: -2; Keap1 Nrf2 FP: 3; A3G deaminase: 53*; CAL PDZ FP-2: 0; C-LANA FP: 3; APOBEC3G confirm: 65*; UDG ctr A3G: 7

What do the screens show for `CCOC(=O)/C=C/C(=O)Nc1cccc([N+](=O)[O-])c1`?
CAL PDZ FP-1: -1; APOBEC3A inh: 4; Keap1 Nrf2 FP: 1; A3G deaminase: 40*; CAL PDZ FP-2: -2; C-LANA FP: -1; APOBEC3G confirm: 64*; UDG ctr A3G: 4

Results for O=C1c2ccccc2C(=O)N1Cc1cc(-c2ccc(Cl)cc2)no1 ?
CAL PDZ FP-1: -1; APOBEC3A inh: -1; Keap1 Nrf2 FP: -4; A3G deaminase: -4; CAL PDZ FP-2: -2; C-LANA FP: 0

Results for COc1cc(NC(=O)CCn2c(=S)oc3ccccc32)cc(OC)c1OC ?
CAL PDZ FP-1: -2; APOBEC3A inh: -3; Keap1 Nrf2 FP: -3; A3G deaminase: -13; CAL PDZ FP-2: 0; C-LANA FP: -2

How did CC(C)(C)c1ccc(C(=O)NCc2nnc(SCC(=O)NCc3ccco3)o2)cc1 do in these assays?
CAL PDZ FP-1: -2; APOBEC3A inh: 2; Keap1 Nrf2 FP: 3; A3G deaminase: -1; CAL PDZ FP-2: 9; C-LANA FP: 0

What do the screens show for `COC(=O)C1=CN(Cc2ccc(F)cc2)C=C(C(=O)OC)C1c1cc(OC)c(OC)c(OC)c1`?
CAL PDZ FP-1: -4; APOBEC3A inh: -3; Keap1 Nrf2 FP: 0; A3G deaminase: -6; CAL PDZ FP-2: -3; C-LANA FP: 0

What do the screens show for `Cc1cc(CNC[C@H]2O[C@@H](n3cnc(C(N)=O)n3)[C@H](O)[C@@H]2O)c(C)n1-c1cccnc1`?
CAL PDZ FP-1: 6; Keap1 Nrf2 FP: -1; CAL PDZ FP-2: 1; C-LANA FP: 0

Results for Cc1noc(-c2ccc(C(F)(F)F)cc2)c1NC(=O)Nc1ccc(Cl)cc1 ?
APOBEC3A inh: 0; A3G deaminase: -3

What do the screens show for `CCOC(=O)NC(=O)/C(N=Nc1cc(C)cc(C)c1)=C(\C)O`?
CAL PDZ FP-1: 0; APOBEC3A inh: -1; Keap1 Nrf2 FP: -2; A3G deaminase: -5; CAL PDZ FP-2: 0; C-LANA FP: -1

Results for CCOC(=O)C1=C(C)NC(=O)NC1c1cc(Br)c(O)c(OC)c1 (centres undefined) ?
CAL PDZ FP-1: -1; APOBEC3A inh: -3; Keap1 Nrf2 FP: 1; A3G deaminase: -3; C-LANA FP: 0

Results for Cc1ccc(C(=O)CSc2nnnn2C(C)C)c(C)c1 ?
CAL PDZ FP-1: -5; APOBEC3A inh: -3; Keap1 Nrf2 FP: -1; A3G deaminase: 54*; CAL PDZ FP-2: 1; C-LANA FP: 3; APOBEC3G confirm: 4; UDG ctr A3G: -2

What do the screens show for `O=C(Cc1coc2cc(O)ccc12)NNC(=O)c1cccs1`?
CAL PDZ FP-1: 10; APOBEC3A inh: -4; Keap1 Nrf2 FP: -1; A3G deaminase: -8; CAL PDZ FP-2: 0; C-LANA FP: 2

How did Nn1c(-c2cccc(Br)c2)n[nH]c1=S do in these assays?
CAL PDZ FP-1: -3; APOBEC3A inh: -19; Keap1 Nrf2 FP: 1; A3G deaminase: 59*; C-LANA FP: 1; APOBEC3G confirm: 80*; UDG ctr A3G: -4

Results for COc1ccc(S(=O)(=O)Nc2nnc(C(C)(C)C)s2)cc1 ?
CAL PDZ FP-1: -1; APOBEC3A inh: 5; Keap1 Nrf2 FP: -3; A3G deaminase: 50*; CAL PDZ FP-2: -2; C-LANA FP: 0; APOBEC3G confirm: 20*; UDG ctr A3G: 2

What do the screens show for `O=C(/C=C/c1cc[n+](CC(=O)c2ccc3cccc4c3c2CC4)cc1)c1ccc2cccc3c2c1CC3`?
CAL PDZ FP-1: -1; APOBEC3A inh: 19; Keap1 Nrf2 FP: 7; A3G deaminase: 54*; CAL PDZ FP-2: -2; C-LANA FP: -2; APOBEC3G confirm: 55*

What do the screens show for `CCNc1nc(NCC)n2c(SCC(=O)Nc3ccc(CC)cc3)nnc2n1`?
APOBEC3A inh: 3; Keap1 Nrf2 FP: 0; A3G deaminase: 49*; CAL PDZ FP-2: -1; C-LANA FP: 0; APOBEC3G confirm: 47*; UDG ctr A3G: -1

Results for O=S(=O)(Nc1ccc(Cl)cc1)c1ccc(N2CCOCC2)c(NC(=S)NC2CC2)c1 ?
APOBEC3A inh: 1; Keap1 Nrf2 FP: -2; A3G deaminase: 46*; CAL PDZ FP-2: 0; C-LANA FP: -1; APOBEC3G confirm: 32*; UDG ctr A3G: 2
